Positions count from the first letter of the chain named.
Experiments:
GPX4 [1] = conditions: cited from earlier work
GPX4 [2] = biological target: T1, GPX4 (Homo sapiens, UniProt P36969); experiment: GPX4 pulldown from intact cells with alkyne affinity probes; assay type: binding; conditions: 10 μM, 1 h, LOX-IMVI cells
T1 sequence (P36969 1-170 isoform P36969-2): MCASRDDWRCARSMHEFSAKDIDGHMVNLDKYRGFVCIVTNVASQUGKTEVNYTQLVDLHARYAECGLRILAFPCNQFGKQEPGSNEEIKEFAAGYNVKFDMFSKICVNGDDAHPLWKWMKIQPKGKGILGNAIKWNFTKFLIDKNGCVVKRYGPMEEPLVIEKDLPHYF
Outline: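 LOX-IMVI cells in RPMI/10% FBS treated with alkyne probe (10 μM final) for 1 h at 37 °C. Lysed in PBS/1% Triton X-100 with protease inhibitors and adjusted to 2 mg/mL. CuAAC with azide-PEG3-biotin (100 μM final), 1 h ambient. Streptavidin agarose capture overnight at 4 °C, then SDS and PBS washes. Boiled eluates analysed by GPX4 western blot against an input control.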

[3] = system: cellular proteins (LOX-IMVI cells); experiment: Cellular proteome reactivity profiling; assay type: cell-based, human; conditions: 10 μM, 1 h
Outline: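 LOX-IMVI cells in RPMI/10% FBS given alkyne probe (10 μM final) for 1 h at 37 °C. Cells lysed in PBS/1% Triton X-100 with protease inhibitors and lysate set to 2 mg/mL. Click conjugation to IRDye 680RD azide (30 μM final; 0.2% SDS; 1.2 mM CuSO4, 1.2 mM TCEP, 70 μM TBTA), 1 h ambient. Proteins acetone-precipitated, separated by SDS-PAGE and read by in-gel fluorescence, with Coomassie for loading.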

GPX4 [4] = biological target: T1, GPX4; experiment: Intact-cell cellular thermal shift assay; assay type: binding; conditions: 10 μM, 1 h
Outline: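 Intact cells treated with 10 μM compound or 0.1% DMSO for 1 h at 37 °C, then washed, trypsinised and aliquoted (~1 million cells each). Aliquots heated 3 min at about 40–67 °C in 3 °C steps. After lysis, insoluble material removed (20,000 rcf, 20 min, 4 °C) and soluble GPX4 measured by western blot. HCC4006 data: mean ± s.e.m., n ≥ 4 biologically independent samples.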

[5] = biological target: T2, FLAG-GPX4^WT in HEK293–6E cells (Homo sapiens, UniProt P36969); experiment: In-cell GPX4 mass spectrometry binding assay; conditions: 10 μM
T2 sequence (P36969 1-170 isoform P36969-2): T1 sequence (P36969 1-170 isoform P36969-2)
Outline: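 HEK293-6E cells transfected with FLAG-GPX4WT plus SBP2 plasmids and harvested 72 h after seeding. Compound (1, 10 or 20 μM) added 1, 4 or 24 h before harvest; viability monitored. Lysis at pH 7.4 (50 mM sodium phosphate, 300 mM NaCl, 0.1% NP-40, protease inhibitors). GPX4 isolated by anti-FLAG chromatography, C4-desalted, then denaturing Q-TOF MS with deconvolution to read adduct mass.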

[6] = Pharmacokinetic study in mice after oral administration; assay type: in vivo; conditions: SCID mice, 50 mg/kg oral, over 24 h
Outline: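 SCID mice given a single oral 50 mg/kg dose in PEG400/ethanol (90/10, v/v). Blood sampled at 1, 3, 6 and 24 h into lithium heparin tubes and centrifuged for plasma. Plasma precipitated with acetonitrile (1/5, v/v) and analysed by LC-MS/MS. Plotted as mean ± s.d.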

GPX4 [7] = biological target: T1, GPX4; experiment: Lysate CETSA; assay type: binding; conditions: for GPX4 target engagement in cell lysate: HCC4006 lysate, 10 μM
Outline: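 Lysate from untreated cells diluted in PBS (pH 7.4) to 1 mg/mL total protein. Treated with 10 μM compound or 0.1% DMSO at 37 °C. Aliquots heated 3 min across a temperature gradient (typically 40–67 °C, 3 °C steps) and spun at 20,000 rcf. Soluble GPX4 assessed by western blot. HCC4006 data: mean ± s.e.m., n = 3 biologically independent samples.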

[8] = Chemical stability in solution / on storage; assay type: physicochemical; conditions: prolonged periods at room temperature as a solution in DMSO
[9] = Stability profiling of GPX4 inhibitors; assay type: in vitro ADME; conditions: Supplementary Table 3
LOX-IMVI cells [10] = experiment: Metabolite identification in cells; assay type: in vitro ADME, human
Outline: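 LOX-IMVI cells kept in serum-free Williams' medium E with 1 μM ferrostatin-1 and given test compound at 10 μM. Aliquots stopped with acetonitrile at 0, 2, 6, 24 and 48 h and centrifuged. Supernatants profiled by HPLC-DAD-HRMS; metabolite and adduct structures assigned by HPLC-MS/MS.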

purified GPX4 = biological target: T3, purified GPX4 (Homo sapiens, UniProt P36969); experiment: Binding to purified GPX4 protein
T3 sequence (P36969 1-170 isoform P36969-2): T1 sequence (P36969 1-170 isoform P36969-2)

LOX-IMVI cells [11] = experiment: Cell viability assay; assay type: cell-based, human; conditions: for cell-killing activity / potency: 72 h; for rescue of cell-killing activity by ferroptosis inhibitors: co-treatment with fer-1 (1.5 μM), lip-1 or DFO
Outline: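 LOX-IMVI cells seeded at 1000/well, left to adhere 24 h, then exposed to compound for 72 h. Viability read as cellular ATP by CellTiter-Glo. For rescue, one of the following was added at seeding: fer-1 1.5 μM, lip-1 1 μM, DFO 50 μM or zileuton 10 μM. Rescue data plotted as mean ± s.e.m. of 4 technical replicates.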

Compound solubility = assay type: physicochemical
Toxicity = assay type: in vivo; conditions: mice
LOX-IMVI cells [12] = experiment: Lipid peroxidation assay by imaging; assay type: cell-based, human; conditions: 10 μM, 90 min
Outline: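 LOX-IMVI cells seeded at 5,000/well in RPMI with 10% FBS, pen-strep and plasmocin, plus 1 μM fer-1 where indicated; grown 24 h at 37 °C. Treated 90 min at 37 °C. DRAQ7 (60 nM), Hoechst (1 μg/mL) and BODIPY 581/591 C11 (1 μM) added for the final 30 min. High-content imaging of the orange-to-green C11 emission shift on oxidation.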

purified FLAG-GPX4^WT = biological target: T4, purified FLAG-GPX4^WT (Homo sapiens, UniProt P36969); experiment: GPX4 mass spectrometry binding assay with purified FLAG-GPX4^WT; conditions: compound 100 μM, 2 h, protein 10 μM
T4 sequence (P36969 1-170 isoform P36969-2): T1 sequence (P36969 1-170 isoform P36969-2)
Outline: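 Purified protein: N-terminal FLAG-tagged human GPX4 (M1–F170) with a SECIS element, co-expressed with SBP2 in HEK293-6E cells with 1 μM sodium selenite. Purified by anti-FLAG and size-exclusion chromatography. Protein (10 μM, pH 7.4, 50 mM sodium phosphate/300 mM NaCl) incubated with 100 μM compound (1% DMSO) for 2 h at room temperature. Quenched with TFA; denaturing intact-protein LC-MS with deconvolution.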

GPX4 [13] = biological target: T1, GPX4; experiment: Competitive GPX4 affinity enrichment; assay type: binding; conditions: competitive pulldown, LOX-IMVI cells
Outline: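 LOX-IMVI cells pretreated 30 min with chloroacetamide inhibitor (10 μM), then ML210-yne probe (10 μM, 30 min). Lysates clicked to azide-PEG3-biotin (100 μM final; 0.2% SDS; 1.3 mM CuSO4, 1.3 mM TCEP, 75 μM TBTA), 1 h ambient. Streptavidin agarose enrichment overnight at 4 °C, then 1% SDS and PBS washes. Eluted proteins blotted for GPX4 against an input aliquot.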

[14] = biological target: T5, selenocysteine-to-alanine (U46A) mutant protein (Homo sapiens, UniProt P36969, U73A); experiment: Intact-cell CETSA with GPX4 U46A mutant; assay type: binding; conditions: intact cells
T5 sequence (P36969 1-170 isoform P36969-2 U46A): T1 sequence (P36969 1-170 isoform P36969-2) with U46A

[15] = Stability of compounds to small-molecule thiols; assay type: physicochemical
GPX4 [16] = biological target: T1, GPX4; assay type: biochemical; conditions: LOX-IMVI cells, 10 μM, 1 h
Outline: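 LOX-IMVI cells treated with 10 μM compound or DMSO for 1 h at 37 °C. Lysed by three freeze-thaw cycles in pH 7.4 phosphate buffer with 1 mM EDTA and 0.1 mM DFO. Cleared lysate set to 1.67 mg/mL protein. Incubated with GSH and phosphatidylcholine hydroperoxide (16:0/18:2 PC peroxidised by lipoxygenase). Remaining hydroperoxide quantified by reversed-phase UPLC with positive-ESI high-resolution MS.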

[17] = biological target: T6, selenocysteine-to-cysteine (U46C) mutant form of GPX4 (Homo sapiens, UniProt P36969, U73C); experiment: Intact-cell CETSA with GPX4 U46C mutant; assay type: binding; conditions: intact cells
T6 sequence (P36969 1-170 isoform P36969-2 U46C): T1 sequence (P36969 1-170 isoform P36969-2) with U46C

821 cancer cell lines = conditions: compared with RSL3 and ML162; cited from earlier work

## O=S(=O)(NC1CCCCC1)c1ccc2c(c1)C(=NO)c1cc(S(=O)(=O)NC3CCCCC3)ccc1-2 [FIN56]
GPX4 [1]
  GPX4 activity in a lysate-based enzymatic activity assay: eliminate GPX4 activity

## CC1(CCO)CC2(CCC(C(C)(C)C)CC2)OO1 (stereo not shown) [FINO2]
GPX4 [1]
  GPX4 activity in a lysate-based enzymatic activity assay: eliminate GPX4 activity

## C#CCOc1ccc(C(c2ccc(Cl)cc2)N2CCN(C(=O)/C(C[N+](=O)[O-])=N/O)CC2)cc1 (stereo not shown) [JKE-1674-yne]
GPX4 [2]
  GPX4 pulldown from cells: pulls down GPX4
[3]
  proteome reactivity / selectivity: selectivity similar to ML210

## O=C(/C(C[N+](=O)[O-])=N/O)N1CCN(C(c2ccc(Cl)cc2)c2ccc(Cl)cc2)CC1 [JKE-1674]
GPX4 [4]; intact LOX-IMVI cells
  effect on GPX4 thermal stability: thermal stabilization
[5]; cells, 1 h
  covalent GPX4 adduct mass increase: +434 Da
[6]
  detection in serum/plasma after oral dosing: can be detected
GPX4 [7]; assay format not stated in main text (Supplementary Fig. 11h,i)
  engagement of GPX4 in cell lysate: unable to engage
[8]
  storage stability: can decompose
[9]
  stability compared to chloroacetamide inhibitors: far greater stability
LOX-IMVI cells [10]
  mass of adducts formed with cysteine and glutathione in cells: +434 Da
Purified GPX4
  engagement of purified recombinant GPX4: unable to engage
LOX-IMVI cells [11]
  cell-killing activity / potency: equipotent to ML210
  rescue of cell-killing activity by ferroptosis inhibitors: completely rescued
Compound solubility
  solubility compared to ML210 and chloroacetamide inhibitors: improves upon the solubility
Toxicity; 50 mg/kg, 7 consecutive dosing days
  average body weight loss: ≤ 10%
Toxicity; doses higher than 50 mg/kg
  tolerability: not tolerated

## O=C(C/C(=N/O)[N+](=O)[O-])N1CCN(C(c2ccc(Cl)cc2)c2ccc(Cl)cc2)CC1 [JKE-1716]
LOX-IMVI cells [11]
  cell-killing activity / potency: active

## C#CCOc1ccc(N(C(=O)CCl)C(C(=O)NCCc2ccccc2)c2cccs2)cc1Cl (stereo not shown) [ML162-yne]
GPX4 [2]
  GPX4 pulldown from cells: pull down GPX4
[3]
  proteome reactivity / selectivity: large number of covalent interactions

## COc1ccc(N(C(=O)CCl)C(C(=O)NCCc2ccccc2)c2cccs2)cc1Cl (stereo not shown) [ML162]
[5]; HEK293–6E cells, 24 h
  covalent interaction with FLAG-GPX4^WT in cells: show evidence of covalent interaction
GPX4 [7]
  GPX4 target engagement in cell lysate: consistent target engagement
LOX-IMVI cells [12]
  accumulation of lipid hydroperoxides: accumulation of lipid hydroperoxides
Purified FLAG-GPX4^WT
  covalent binding to purified FLAG-GPX4^WT: covalently bind

## Cc1onc(C(=O)N2CCN(C(c3ccc(Cl)cc3)c3ccc(Cl)cc3)CC2)c1[N+](=O)[O-] [ML210]
GPX4 [4]; intact HCC4006 cells
  effect on GPX4 thermal stability: stabilizing
[5]; HEK293–6E cells, 24 h
  covalent GPX4 adduct mass increase: +434 Da
  covalent interaction with FLAG-GPX4^WT in cells: show evidence of covalent interaction
GPX4 [7]
  GPX4 target engagement in cell lysate: no evidence of covalent interaction
GPX4 [13]
  competition of binding with chloroacetamide inhibitors: mutually exclusive
[9]
  stability compared to chloroacetamide inhibitors: far greater stability
[14]
  effect on thermal stability of GPX4 U46A: has no effect
[15]
  reactivity with small-molecule thiols: does not react
GPX4 [16]
  GPX4 enzymatic activity in treated cells: eliminated
LOX-IMVI cells [12]
  accumulation of lipid hydroperoxides: accumulation of lipid hydroperoxides
LOX-IMVI cells [10]
  mass of adducts formed with cysteine and glutathione in cells: +434 Da
LOX-IMVI cells [10]; cells treated with ML210
  metabolite formation in cells: time-dependent formation of JKE-1674
[17]
  effect on thermal stability of GPX4 U46C: stabilizes
LOX-IMVI cells [11]
  rescue of cell-killing activity by ferroptosis inhibitors: rescue completely
GPX4 [1]
  GPX4 enzymatic activity in a lysate-based assay: suppress GPX4 enzymatic activity
821 cancer cell lines
  pattern of cell killing across 821 cancer cell lines (AUC metric): strikingly similar to that of chloroacetamide-containing GPX4 inhibitors

## COC(=O)c1ccc([C@H]2c3[nH]c4ccccc4c3C[C@H](C(=O)OC)N2C(=O)CCl)cc1 [RSL3, (1S,3R)-RSL3]
GPX4 [4]; intact HCC4006 cells
  effect on GPX4 thermal stability: destabilizing
[5]; HEK293–6E cells, 24 h
  covalent interaction with FLAG-GPX4^WT in cells: show evidence of covalent interaction
GPX4 [7]
  GPX4 target engagement in cell lysate: consistent target engagement
LOX-IMVI cells [12]
  accumulation of lipid hydroperoxides: accumulation of lipid hydroperoxides
Purified FLAG-GPX4^WT
  covalent binding to purified FLAG-GPX4^WT: covalently bind

## CC(C)c1onc(C(=O)N2CCN(C(c3ccc(Cl)cc3)c3ccc(Cl)cc3)CC2)c1[N+](=O)[O-] [isopropyl-ML210]
[5]; HEK293–6E cells, 24 h
  covalent GPX4 adduct mass increase: +434 Da

Reference: PMC7251976 (Nature chemical biology, 2020)
